Compound activity deposited in PubChem by several laboratories.
A selection: hits, their analogues and other compounds. The true share with any hit is near 4.9%.
STAT1 act: activators of IFN-gamma induced STAT1 signaling | NIH 3T3 STAT1-luciferase reporter, luminescence; 100% = IFN-gamma alone, no compound | activation (% of control), % at 5.5 µM | 2.6% of 200,000 active;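 active = activation above the screen-wide mean activation plus 3 SD, cut at about 130% in these data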
STAT1 blocker: inhibitors of IFN-gamma induced STAT1 signaling. NIH 3T3 STAT1-luciferase reporter, luminescence. inhibition, % at 5.5 µM. 0.35% of 200,000 active;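 active = inhibition above a set limit, the mean inhibition across all tested compounds plus 3 SD, cut at about 34% in these data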
STAT3 inh: STAT3 signaling inhibition; U3A cells, IL-6 STAT3-luciferase reporter, luminescence; host cell line lacks STAT1; inhibition, % at 5.5 µM; 0.89% of 190,000 active;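 active = inhibition above the mean inhibition across all screened compounds plus 3 SD, cut at about 44% in these data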
NF-kB neuron act: raises NF-kB expression in human neuronal cells; 1.6% of 190,000 active; NF-kB reporter expression; hits give high values; fold change at 12.5 µM; in the data active = fold change above about 3.3
STAT3 activator: STAT3 signaling activation; U3A cells, IL-6 STAT3-luciferase reporter, luminescence; 100% = signal with IL-6 EC80 alone; AID 871; 0.91% of 190,000 active; activation (% of control), % at 5.6 µM;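 active = activation above the screen-wide mean of compound activation plus 3 SD, cut at about 130% in these data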
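Test system: STAT3-luciferase reporter U3A cells; Detection: reporter luminescence signal; Times: 1 h compound pre-exposure, 6 h IL-6 stimulation, 37 °C; Benchmarks: IL-6-only high control; Also added: IL-6 stimulus at 33 ng/mL final.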
APP 5'UTR act: APP 5'UTR luciferase reporter activation. SH-SY5Y APP 5'UTR luciferase reporter, luminescence; zero percent = DMSO vehicle wells. AID 1276. 1% of 190,000 active. activation, % at 2 µM;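 active = activation above a set limit, based on mean plus 3 SD of controls, cut at about 140% in these data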
Of the large screens only hits and unclear results are named; the others gave an inactive call.

CCc1nc(Nc2ccncc2)c2oc3ccccc3c2n1	NF-kB neuron act 3.6
Cc1ccc2nc(Nc3nc(CSc4nnc(C)s4)cc(=O)[nH]3)nc(C)c2c1	STAT1 act 135
O=C(CSc1nnc(NCc2ccccc2)s1)c1ccco1	none
Nc1ccc2oc(=O)c3ccccc3c2c1	STAT1 act 134
CCC(=O)c1c(OCc2ccccc2)ccc2c(C)cc(=O)oc12	NF-kB neuron act 3.37
Cc1ccc(/C=N/NC(=O)c2c[nH]c3ccccc23)s1	STAT1 act 145.7
CC(=O)c1ccccc1NCC(=O)Nc1ccc(C)cc1	none
COC(=O)CCCc1nc2ccccc2s1	none
O=C(Nc1ccc(N2CCOCC2)cc1)c1cnsn1	STAT1 blocker 44.1, STAT3 inh 86.8
COC(=O)CCc1sc(Nc2ccccc2)nc1-c1ccc(OC)cc1	STAT1 act 138.3
Cc1nc2ccc(NC(=O)c3ccccc3)cc2s1	STAT1 act 130.9
Nc1cc(C(=O)O)ccc1Sc1ccccc1C(=O)O	none
OCc1cn(-c2ccccc2)nc1-c1ccc2c(c1)OCCO2	STAT1 act 144
C=CCSc1nc(C)cc(/C=C\c2ccccc2)c1C#N	none
Cc1ccc(C)c(NC(=O)c2cc3ccccn3n2)c1	STAT1 act 134.5
CCC1C(=O)n2nc(-c3ccccc3)cc2N=C1C (configuration not stated)	STAT1 act 138
O=C(Nc1ccc(Cl)cc1F)c1ccccc1Br	STAT1 act 148.0, NF-kB neuron act 5.73
Cc1ccccc1NC(=O)Nc1ccccc1Br	none
Cc1ccc(C)c(OCC(=O)O/N=C(\N)c2ccccn2)c1	STAT1 act 135, NF-kB neuron act 6.2
O=[N+]([O-])c1cccc(-c2nc(-c3ccncc3)no2)c1	none
O=C(Nc1ccc2c(c1)CCC2)c1cnccn1	STAT1 act 142.7
CCOc1ccc(N/C(SCc2cccc([N+](=O)[O-])c2)=C(/C#N)C(N)=O)cc1	none
O=C(N/N=C/C=C/c1ccco1)c1cccnc1	none
Cc1ccc(NC(=O)C(C)N2C(=O)c3ccccc3C2=O)cc1S(=O)(=O)N1CCOCC1 (configuration not stated)	none
Brc1ccc(-c2nnc(-c3cccc(Br)c3)o2)cc1	none
COc1cc(/C=C/C(=O)O)cc(S(=O)(=O)Nc2ccc3nc(SC)sc3c2)c1OC	none
CN(C)c1ccc(C(=O)N2CC(=O)N(CCc3ccccc3)C(=O)C2)cc1	none
O/N=C/c1ccn(-c2ccc(Br)cc2)c1	STAT1 act 131
O=C(/C=C/c1ccccc1O)c1ccc(Cl)cc1	STAT3 activator 135
Nc1nc2ccccc2n1C(=O)CCc1ccccc1	STAT1 act 136
COc1ccc(/C=C/c2nc3ccccc3n2C)cc1	STAT1 blocker 94, STAT3 inh 102
O=C(CCC1CCCCC1)Nc1ccccc1O	NF-kB neuron act 6.4
CSCCC(NC(=O)c1cccc([N+](=O)[O-])c1)c1nc2ccccc2[nH]1 (configuration not stated)	none
CC(C)OCCCNC(=O)NC(=O)c1ccc(Cl)cc1	none
O=c1c2oc3ccccc3c2ncn1Cc1ccccc1F	NF-kB neuron act 3.5
CC(C)Cc1ccc(C(C)C(=O)OCC(=O)c2c[nH]c3ccccc23)cc1 (configuration not stated)	none
CCOC(=O)c1c(NC(=O)c2c(-c3ccccc3)noc2C)sc(C)c1-c1ccccc1	STAT1 act 136.5
COc1cc(OC)cc(-c2cc3nc(C)c(CCC(=O)O)c(C)n3n2)c1	STAT1 blocker 53, STAT3 inh 88
CC(C)(C)c1ccc(C(=O)/C=C2\NC(=O)CS2)cc1	NF-kB neuron act 6.62
O=c1c2ccccc2cnn1CCOc1ccccc1	STAT1 blocker 44, STAT3 inh 90
COC(=O)c1ccc(COn2nnc3ccccc32)cc1	NF-kB neuron act 5.41, APP 5'UTR act 199.9
Cc1ccc(NC(=O)C(=O)NCc2ccccn2)cc1	STAT1 act 133.7
Cc1cc(=O)oc2cc(OCc3ccc(C(=O)OCC(=O)Nc4ccc(N(C)C)cc4)cc3)ccc12	none
Clc1cccc(Nc2nc(-c3cccnc3)cs2)c1	STAT1 act 139, STAT3 activator 157
CCCN=C(C)c1c(-c2ccccc2)[nH]n(-c2nc3ccccc3s2)c1=O	none
COc1ccc(S(=O)(=O)N2Cc3ccccc3CC2C(=O)Nc2ccc3c(c2)OCO3)cc1 (configuration not stated)	none
Cc1ccc(S(=O)(=O)Nc2ccnc3ccccc23)cc1	none
CC(C)(C)C(=O)NC(=S)Nc1ccc(F)cc1	none
N#Cc1cn(Cc2ccncc2)c(=O)[nH]c1=O	none
COc1ccc(SCC(=O)c2cc(C)c(OC(=S)N(C)C)c(C)c2)cc1	none (no result: APP 5'UTR act)
Cc1oncc1-c1csc(-c2ccccc2)n1	STAT1 act 137.1
Nc1nnc(-c2cc3ccccc3oc2=O)s1	STAT1 act 131
CC(=O)NCCNC(=O)c1ccc(CSc2ccc(Cl)cc2)cc1	STAT1 act 142, APP 5'UTR act 147
Cc1ccc(NC(=O)c2cncc(Br)c2)cc1S(=O)(=O)N(C)C	STAT1 act 136
COC(=O)Nc1ccc(S(=O)(=O)N2CCCC(C(=O)NC3CCS(=O)(=O)C3)C2)cc1 (configuration not stated)	none
O=C(Nc1cc2c(cc1Cl)OCCCO2)c1ccc(F)cc1	STAT1 act 145
CN(C)c1ccc(/C=C(/C#N)C(=O)NCc2ccccc2)o1	STAT1 act 129
CC1(C)Oc2ccc(NC(=O)c3ccco3)cc2O1	STAT1 act 129
COc1ccc(/C=C/c2ccncc2)cc1	STAT1 act 144
C/C(CC(=O)NC1CCCCC1)=N\NC(=O)Cc1ccc(-c2ccccc2)cc1	none
Cc1cccnc1NC(=S)NC(=O)c1cccs1	STAT1 act 174, NF-kB neuron act 5, STAT3 activator 154, APP 5'UTR act 198
COc1ccc(SCC(=O)Nc2ccc(N3CCN(C)CC3)c(F)c2)cc1	none
CCc1ccc(C(=O)COC(=O)c2cccs2)cc1	APP 5'UTR act 156
Cn1cccc1/C=C1\CC(C(C)(C)C)C/C(=C\c2cccn2C)C1=O (configuration not stated)	none
COc1cccc(NC(=S)N(CCCN2CCOCC2)C(C)c2cc3ccccc3o2)c1 (configuration not stated)	none
O=C(Nc1nccs1)c1ccc(-c2ccc(Cl)cc2Cl)o1	STAT1 act 145.6
O=S(=O)(c1ccc(Cl)cc1)c1snnc1-c1ccccc1	NF-kB neuron act 6.4
COCC(C)NC(=O)c1noc2c1CCc1cc(OC)ccc1-2 (configuration not stated)	none
Cc1cc(C(=O)N/N=C/c2ccc[nH]2)n[nH]1	NF-kB neuron act 4.4
CCCCNC(=O)CN(c1cccc(Br)c1)S(C)(=O)=O	none
Fc1ccccc1-c1csc(=Nc2cccnc2)n1CCCn1ccnc1	none
